This assay in a line: Inhibition of ACE. Summed up:
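Enzyme source: rabbit lung acetone powder, extracted by soaking in 100 mM borate buffer, then ultracentrifuged. Extract preincubated 5 min with a range of inhibitor concentrations. Reaction started with a 1 mM solution of chromogenic substrate FAPGG. Initial hydrolysis rate followed continuously as absorbance change at 340 nm over time. IC50 from triplicate measurements fitted to a sigmoidal dose-response curve. Captopril run in parallel as benchmark.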
The compound `CC[C@@H](C)[C@H](N)C(=O)N[C@@H](Cc1ccc(O)cc1)C(=O)N[C@@H](Cc1ccc(O)cc1)C(=O)O` yielded an IC50 of 236 µM.
Under `CC[C@@H](C)[C@H](N)C(=O)N[C@@H](Cc1ccc(O)cc1)C(=O)N[C@H](Cc1ccc(O)cc1)C(=O)O` stands above 1000 µM.
As to `CC[C@@H](C)[C@H](NC(C)=O)C(=O)N[C@@H](Cc1ccc(O)cc1)C(=O)N[C@@H](Cc1ccc(O)cc1)C(=O)O`, the IC50 was 21 µM.
Under `CC[C@@H](C)[C@H](N)C(=O)N[C@@H](Cc1ccc(O)cc1)C(=O)N[C@@H](Cc1ccc(O)cc1)P(=O)(O)O` stands 0.234 µM; under `CC[C@@H](C)[C@H](NC(C)=O)C(=O)N[C@@H](Cc1ccc(O)cc1)C(=O)N[C@H](Cc1ccc(O)cc1)C(=O)O`, 2000 µM.
Under `CCOP(=O)(OCC)[C@H](Cc1ccc(O)cc1)NC(=O)[C@H](Cc1ccc(O)cc1)NC(=O)[C@@H](NC(C)=O)[C@H](C)CC` stands 383 µM.
Under `CC[C@@H](C)[C@H](NC(C)=O)C(=O)N[C@@H](Cc1ccc(O)cc1)C(=O)N[C@H](Cc1ccc(O)cc1)P(=O)(O)O` stands 0.139 µM; under `CC[C@@H](C)[C@H](NC(C)=O)C(=O)N[C@@H](Cc1ccc(O)cc1)C(=O)N[C@@H](Cc1ccc(O)cc1)P(=O)(O)O`, 0.0144 µM; under `CC[C@@H](C)[C@H](N)C(=O)N[C@@H](Cc1ccc(O)cc1)C(=O)N[C@H](Cc1ccc(O)cc1)P(=O)(O)O`, 54.6 µM.
The compound `C[C@H](CS)C(=O)N1CCC[C@H]1C(=O)O` [CAPTOPRIL] gave an IC50 of 0.0077 µM.

A word on the IC50: it is the concentration that gives 50% inhibition. Read a high IC50 as a need for much substance.

Source of the values: ChEMBL document CHEMBL1142429, “Identification of ACE pharmacophore in the phosphonopeptide metabolite K-26” (Bioorg Med Chem Lett, 2008).
